Publication PMC8712509 (International Journal of Nanomedicine, 2021)

Legend:
SGC-7901 cells = experiment: Cytotoxicity assay; format: cell-based, Human; conditions: SGC-7901, MTT, n=3
Method in brief: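 SGC-7901 cells were grown in RPMI-1640 with 10% FBS, 1% penicillin and 1% streptomycin at 37°C, 5% CO2. Log-phase cells were seeded in triplicate at 1.0×10^4 cells/well overnight. Free drug or liposomal test formulations (1.0–100.0 µg/mL drug) were added for 24, 48 or 72 h. MTT (5.0 mg/mL stock) was added for 4 h, then DMSO, and OD read at 490 nm. IC50 was derived from viability.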

[1] = Pharmacokinetics in plasma; format: in vivo; conditions: ICR mice, single 10.0 mg/kg iv
[2] = Biodistribution in major organs; format: in vivo; conditions: ICR mice, single 10.0 mg/kg iv

O=C1[O][Pt]2([NH][C@@H]3CCCC[C@H]3[NH]2)[O]C1=O (relative stereo) [OXA, (1R-trans)-(1,2-cyclohexanediamine-N,N’)[oxalic acid (2-)-O,O’] platinum]
IC50 (SGC-7901 cells; 48 h): 15.87 ± 0.27 µg/mL
IC50 (SGC-7901 cells; 72 h): 14.17 ± 0.14 µg/mL
last time at which OXA was detectable in plasma (undetectable after) [1]: 8 h
plasma concentration of OXA ([1]; 0.08 h): 28590 ± 920 ng/mL
plasma concentration of OXA ([1]; 0.17 h): 25030 ± 320 ng/mL
plasma concentration of OXA ([1]; 0.50 h): 4490 ± 350 ng/mL
plasma concentration of OXA ([1]; 1 h): 3200 ± 100 ng/mL
plasma concentration of OXA ([1]; 2 h): 2860 ± 240 ng/mL
plasma concentration of OXA ([1]; 4 h): 1990 ± 120 ng/mL
plasma concentration of OXA ([1]; 6 h): 1500 ± 700 ng/mL
plasma concentration of OXA ([1]; 8 h): 640 ± 110 ng/mL
CL ([1]; plasma, n=3): 5.53 ± 1.5 mL/min/kg
CLz ([1]; plasma, n=3): 5.85 ± 0.217 mL/min/kg
K10 ([1]; plasma, n=3): 1.319 ± 0.250 h⁻¹
K12 ([1]; plasma, n=3): 5.632 ± 0.360 h⁻¹
K21 ([1]; plasma, n=3): 0.828 ± 0.070 h⁻¹
MRT(0-t) ([1]; plasma, n=3): 2.535 ± 0.520 H
MRT(0-∞) ([1]; plasma, n=3): 4.319 ± 0.130 H
T1/2z ([1]; plasma, n=3): 4.995 ± 0.360 H
Tmax ([1]; plasma, n=3): 0.250 ± 0.015 H
t1/2α ([1]; plasma, n=3): 0.215 ± 0.077 H
t1/2β (elimination half-life) ([1]; plasma, n=3): 3.214 ± 0.420 H
OXA concentration in heart ([2]; 0.5 h): 8.59 ± 0.06 µg/g
OXA concentration in kidneys ([2]; 0.5 h): 8.73 ± 0.45 µg/g
OXA concentration in liver ([2]; 0.5 h): 14.00 ± 0.30 µg/g
OXA concentration in lungs ([2]; 0.5 h): 4.60 ± 0.13 µg/g
OXA concentration in spleen ([2]; 0.5 h): 14.27 ± 0.44 µg/g
OXA concentration in heart ([2]; 1 h): 10.27 ± 0.44 µg/g
OXA concentration in kidneys ([2]; 1 h): 4.02 ± 0.61 µg/g
OXA concentration in liver ([2]; 1 h): 12.49 ± 0.56 µg/g
OXA concentration in lungs ([2]; 1 h): 3.70 ± 0.22 µg/g
OXA concentration in spleen ([2]; 1 h): 13.40 ± 0.80 µg/g
OXA concentration in heart ([2]; 2 h): 6.79 ± 0.40 µg/g
OXA concentration in kidneys ([2]; 2 h): 2.85 ± 0.27 µg/g
OXA concentration in liver ([2]; 2 h): 12.50 ± 0.58 µg/g
OXA concentration in lungs ([2]; 2 h): 4.35 ± 0.63 µg/g
OXA concentration in spleen ([2]; 2 h): 13.21 ± 0.22 µg/g
OXA concentration in heart ([2]; 4 h): 5.55 ± 0.45 µg/g
OXA concentration in kidneys ([2]; 4 h): 2.36 ± 0.70 µg/g
OXA concentration in liver ([2]; 4 h): 10.91 ± 1.56 µg/g
OXA concentration in lungs ([2]; 4 h): 4.98 ± 0.18 µg/g
OXA concentration in spleen ([2]; 4 h): 10.35 ± 1.53 µg/g
OXA concentration in heart ([2]; 6 h): 4.22 ± 0.14 µg/g
OXA concentration in kidneys ([2]; 6 h): 2.84 ± 0.25 µg/g
OXA concentration in liver ([2]; 6 h): 8.87 ± 0.40 µg/g
OXA concentration in lungs ([2]; 6 h): 4.54 ± 0.90 µg/g
OXA concentration in spleen ([2]; 6 h): 10.56 ± 0.56 µg/g
OXA concentration in heart ([2]; 8 h): 3.26 ± 0.34 µg/g
OXA concentration in kidneys ([2]; 8 h): 2.65 ± 0.12 µg/g
OXA concentration in liver ([2]; 8 h): 7.06 ± 0.44 µg/g
OXA concentration in lungs ([2]; 8 h): 3.94 ± 0.12 µg/g
OXA concentration in spleen ([2]; 8 h): 4.81 ± 0.33 µg/g
AUC(0-t), heart ([2]; n=3): 48.080 ± 1.690 µg·h/g
AUC(0-t), kidneys ([2]; n=3): 27.380 ± 1.870 µg·h/g
AUC(0-t), liver ([2]; n=3): 87.870 ± 1.360 µg·h/g
AUC(0-t), lungs ([2]; n=3): 34.130 ± 1.960 µg·h/g
AUC(0-t), spleen ([2]; n=3): 118.170 ± 4.560 µg·h/g
AUC(0-∞), heart ([2]; n=3): 68.591 ± 5.210 µg·h/g
AUC(0-∞), kidneys ([2]; n=3): 69.442 ± 5.640 µg·h/g
AUC(0-∞), liver ([2]; n=3): 161.538 ± 3.960 µg·h/g
AUC(0-∞), lungs ([2]; n=3): 106.955 ± 9.140 µg·h/g
AUC(0-∞), spleen ([2]; n=3): 128.580 ± 9.360 µg·h/g
MRT, heart ([2]; n=3): 5.574 ± 0.980 h
MRT, kidneys ([2]; n=3): 16.594 ± 2.220 h
MRT, liver ([2]; n=3): 9.330 ± 1.020 h
MRT, lungs ([2]; n=3): 17.707 ± 1.990 h
MRT, spleen ([2]; n=3): 5.990 ± 0.230 h
